Measurements published in ChEMBL document CHEMBL4619807, “Exploration of Alternative Scaffolds for P2Y14 Receptor Antagonists Containing a Biaryl Core” (J Med Chem, 2020).
In brackets after ≈: the same amount, converted by molar mass. Activity calls are given as the source filed them. The rule behind the calls is not given here.

What was measured:
P2Y purinoceptor 14 [1] = molecular target: T1, P2Y purinoceptor 14 (Homo sapiens, UniProt Q15391); experiment: Inhibition of MRS4174 binding to human P2Y14R expressed in CHO cells pre-incubated for 30 mins before MRS4174 addition and further incubated for 30 mins at pH 7.4 by flow cytomtery based competitive fluorescence assay; format: cell-based
T1 sequence (Q15391 whole entry): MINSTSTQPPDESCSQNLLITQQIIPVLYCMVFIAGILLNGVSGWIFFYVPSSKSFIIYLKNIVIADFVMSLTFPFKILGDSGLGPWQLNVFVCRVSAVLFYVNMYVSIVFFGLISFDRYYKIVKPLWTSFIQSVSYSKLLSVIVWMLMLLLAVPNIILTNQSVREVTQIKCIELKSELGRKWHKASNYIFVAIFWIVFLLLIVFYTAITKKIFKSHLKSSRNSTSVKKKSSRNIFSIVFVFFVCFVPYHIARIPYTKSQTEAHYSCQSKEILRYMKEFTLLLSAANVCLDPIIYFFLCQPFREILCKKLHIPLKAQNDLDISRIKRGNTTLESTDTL

[2] = Aqueous solubility at pH 7.4 by pION method; format: physicochemical
Summary of the method: (§1)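 Equilibrium aqueous solubility measured by the pION method at pH 4.0 and at pH 7.4, in μg/mL; mean ± SD.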

[3] = Lipophilicity, change in Constant K of the compound by RP-HPLC analysis relative to PPTN; format: physicochemical
Summary of the method: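 Lipophilicity taken from reversed-phase HPLC retention time on a C18 column. Elution used a 20 min gradient of 10 to 100% acetonitrile in 10 mM triethylammonium acetate. Reported as Δk against the reference antagonist.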

[4] = Cmax in rat at 10 mg/kg, ip after 3 to 4 hrs; format: ADME, organism-based; set-up: dose 10 mg/kg, route intraperitoneal; conditions: in vivo
Summary of the method: (§2)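 Rats dosed intraperitoneally at 1, 3 and 10 mg/kg and intravenously at 0.5 mg/kg. Solubilizing vehicle was aqueous DMSO. Plasma concentrations followed over time up to 12 h. Bioavailability derived from ip exposure relative to the iv dose.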

[5] = Stability in simulated gastric fluid assessed as compound remaining level at 120 mins; format: physicochemical; conditions: simulated gi fluid, 2 h
[6] = Aqueous solubility at pH 4 by pION method; format: physicochemical; summary of the method: as §1
Cytochrome P450 2C19 = Cytochrome P450 2C19 (Homo sapiens, UniProt P33261); experiment: Inhibition of CYP2C19 (unknown origin); format: ADME
[7] = Permeability from apical to basolateral side in human Caco2 cells; format: ADME, cell-based; conditions: caco-2
[8] = Stability in rat plasma assessed as compound remaining level at 120 mins; format: ADME, cell-free; conditions: 2 h
[9] = Stability in human plasma assessed as compound remaining level at 120 mins; format: ADME, cell-free; conditions: 2 h
[10] = Drug level in rat at 10 mg/kg, ip after 12 hrs; format: ADME, organism-based; conditions: in vivo; summary of the method: as §2
[11] = Bioavailability in rat at 1 to 10 mg/kg, ip; format: ADME, organism-based; conditions: in vivo; summary of the method: as §2
Cytochrome P450 2D6 = Cytochrome P450 2D6 (Homo sapiens, UniProt P10635); experiment: Inhibition of CYP2D6 (unknown origin); format: ADME
[12] = Tmax in rat at 10 mg/kg, ip; format: ADME, organism-based; conditions: in vivo; summary of the method: as §2
[13] = Half life in human liver microsomes; format: ADME, Microsome
[14] = Stability in mouse plasma assessed as compound remaining level at 120 mins; format: ADME, cell-free; conditions: 2 h
[15] = Plasma concentration in rat at 1 mg/kg, ip after 2 hrs; format: ADME, organism-based; summary of the method: as §2
Cytochrome P450 2C9 = Cytochrome P450 2C9 (Homo sapiens, UniProt P11712); experiment: Inhibition of CYP2C9 (unknown origin); format: ADME
[16] = Plasma concentration in rat at 1 mg/kg, ip after 4 hrs; format: ADME, organism-based; summary of the method: as §2
P2Y purinoceptor 14 [17] = molecular target: T2, P2Y purinoceptor 14 (Mus musculus, UniProt Q9ESG6); experiment: Inhibition of MRS4174 binding to mouse P2Y14R expressed in HEK293 cells pre-incubated for 30 mins before MRS4174 addition and further incubated for 30 mins by flow cytomtery based competitive fluorescence assay; format: cell-based
T2 sequence (Q9ESG6 whole entry): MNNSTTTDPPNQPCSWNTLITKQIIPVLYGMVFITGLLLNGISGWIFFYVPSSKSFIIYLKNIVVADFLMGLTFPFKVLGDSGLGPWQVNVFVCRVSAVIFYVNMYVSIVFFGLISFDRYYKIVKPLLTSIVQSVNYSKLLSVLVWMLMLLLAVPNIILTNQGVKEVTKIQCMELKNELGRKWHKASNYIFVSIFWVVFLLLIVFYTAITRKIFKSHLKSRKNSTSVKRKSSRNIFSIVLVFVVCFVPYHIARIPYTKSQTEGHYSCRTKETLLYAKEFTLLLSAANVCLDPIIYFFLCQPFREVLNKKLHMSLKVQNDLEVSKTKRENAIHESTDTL
Summary of the method: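 Competitive whole-cell binding in HEK293 cells stably expressing N-terminally HA-tagged mouse P2Y14R, grown in a 24-well plate to 80–90% confluency. Antagonist given at 1 nM–100 μM in serum-containing EMEM for 30 min at 37 °C, then tracer added at 20 nM final for 30 min.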

[18] = Half life in rat at 0.5 mg/kg, iv; format: ADME, organism-based; conditions: in vivo
[19] = molecular target: Voltage-gated inwardly rectifying potassium channel KCNH2 (Homo sapiens, UniProt Q12809); experiment: Inhibition of human ERG
[20] = Half life in rat liver microsomes; format: ADME, Microsome
[21] = Half life in rat at 1 mg/kg, ip; format: ADME, organism-based; conditions: in vivo
HepG2 = experiment: Toxicity in human HepG2 cells; format: cell-based
[22] = Half life in mouse liver microsomes; format: ADME, Microsome
[23] = Stability in simulated intestinal fluid assessed as compound remaining level at 120 mins; format: physicochemical; conditions: simulated gi fluid, 2 h
P2Y purinoceptor 14 [24] = molecular target: T1, P2Y purinoceptor 14; experiment: cell-based
[25] = Solubility in 10% DMSO in water; format: physicochemical; conditions: buffer
Summary of the method: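 Compound dissolved in DMSO without basification, then diluted with water to 10% DMSO at 1 mg/mL. Solubility was judged by the absence of precipitation on dilution.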

Mus musculus = experiment: Antiasthmatic activity in Aspergillus oryzae protease-mediated C57BL/6J mouse model of allergic asthma assessed as reduction in eosinophil infiltration in bronchoalveolar lavage fluid at 10 mg/kg, ip dosed 30 mins before OVA aerosol challenge and measured 2 days post-challenge by cell differential count assay; format: functional, organism-based
P2Y purinoceptor 14 [26] = molecular target: T1, P2Y purinoceptor 14; experiment: cell-based; remark: listed apart in the source
P2Y purinoceptor 14 [27] = molecular target: T1, P2Y purinoceptor 14; experiment: cell-based; remark: listed apart in the source
[28] = molecular target: Sigma non-opioid intracellular receptor 1 (Homo sapiens, UniProt Q99720); experiment: Binding affinity to sigma 1 receptor (unknown origin)
[29] = Binding affinity to sigma 2 receptor (unknown origin); set-up: species or system Homo sapiens
[30] = molecular target: Delta-type opioid receptor (Homo sapiens, UniProt P41143); experiment: Binding affinity to DOR (unknown origin)
[31] = Unbound fraction in mouse plasma; format: ADME, cell-free
Summary of the method: (§3)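 Plasma protein binding measured at 10 μM compound in human and mouse plasma, expressed as percent unbound (mean ± SD). Verapamil and warfarin were positive controls.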

[32] = molecular target: 5-hydroxytryptamine receptor 1D (Homo sapiens, UniProt P28221); experiment: Binding affinity to 5HT1D receptor (unknown origin)
Homo sapiens = organism: Homo sapiens; experiment: Selectivity index, ratio of IC50 for inhibition of MRS4174 binding to human P2Y14R expressed in CHO cells to IC50 for inhibition of MRS4174 binding to mouse P2Y14R expressed in […] cells; format: cell-based
Summary of the method: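 Ratio of human to mouse IC50 from fluorescent-tracer binding. Human P2Y14R was in CHO cells in a 96-well format. Mouse P2Y14R was in HEK293 cells, with 30 min antagonist pre-incubation and then 20 nM tracer for 30 min at 37 °C. Both read by flow cytometry.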

D(1B) dopamine receptor = D(1B) dopamine receptor (Homo sapiens, UniProt P21918); experiment: Binding affinity to dopamine D5 receptor (unknown origin)
Translocator protein = Translocator protein (Homo sapiens, UniProt P30536); experiment: Binding affinity to TSPO receptor (unknown origin)
Cannabinoid receptor 2 [33] = molecular target: T3, Cannabinoid receptor 2 (Homo sapiens, UniProt P34972); experiment: Agonist activity at CB2 receptor (unknown origin)
Summary of the method: (§4)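 Tested through the Psychoactive Drug Screening Program as functional agonist and antagonist at CB1 and CB2 cannabinoid receptors, with an upper test concentration of 10 μM.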

Cannabinoid receptor 1 [34] = molecular target: T4, Cannabinoid receptor 1 (Homo sapiens, UniProt P21554); experiment: Agonist activity at CB1 receptor (unknown origin); summary of the method: as §4
[35] = Unbound fraction in human plasma; format: ADME, cell-free; summary of the method: as §3
Cannabinoid receptor 2 [36] = molecular target: T3, Cannabinoid receptor 2; experiment: Antagonist activity at CB2 receptor (unknown origin); summary of the method: as §4
Cannabinoid receptor 1 [37] = molecular target: T4, Cannabinoid receptor 1; experiment: Antagonist activity at CB1 receptor (unknown origin); summary of the method: as §4

Delta-type opioid receptor, sequence (P41143 whole entry): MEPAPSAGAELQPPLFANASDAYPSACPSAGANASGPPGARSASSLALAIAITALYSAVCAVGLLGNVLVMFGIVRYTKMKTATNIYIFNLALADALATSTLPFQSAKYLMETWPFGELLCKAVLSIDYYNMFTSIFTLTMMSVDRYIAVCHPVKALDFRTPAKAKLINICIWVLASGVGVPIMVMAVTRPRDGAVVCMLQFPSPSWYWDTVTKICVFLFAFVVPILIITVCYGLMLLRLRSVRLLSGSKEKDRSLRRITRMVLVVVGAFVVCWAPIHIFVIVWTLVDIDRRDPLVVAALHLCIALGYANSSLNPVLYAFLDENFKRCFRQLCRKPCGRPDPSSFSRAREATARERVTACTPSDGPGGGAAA
T4 sequence (P21554 whole entry): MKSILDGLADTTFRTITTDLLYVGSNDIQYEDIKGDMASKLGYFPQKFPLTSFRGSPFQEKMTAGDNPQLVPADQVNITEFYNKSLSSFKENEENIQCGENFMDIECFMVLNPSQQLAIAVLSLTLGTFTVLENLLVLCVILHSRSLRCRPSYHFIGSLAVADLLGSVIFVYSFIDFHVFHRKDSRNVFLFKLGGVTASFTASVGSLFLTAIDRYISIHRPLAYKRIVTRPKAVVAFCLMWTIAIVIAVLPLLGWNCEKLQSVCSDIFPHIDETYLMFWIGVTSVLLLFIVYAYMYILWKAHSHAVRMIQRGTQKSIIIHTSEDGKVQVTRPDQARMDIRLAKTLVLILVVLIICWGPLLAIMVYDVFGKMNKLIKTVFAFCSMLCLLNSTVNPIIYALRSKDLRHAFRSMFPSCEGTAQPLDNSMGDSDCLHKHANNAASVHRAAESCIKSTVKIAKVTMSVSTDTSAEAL
T3 sequence (P34972 whole entry): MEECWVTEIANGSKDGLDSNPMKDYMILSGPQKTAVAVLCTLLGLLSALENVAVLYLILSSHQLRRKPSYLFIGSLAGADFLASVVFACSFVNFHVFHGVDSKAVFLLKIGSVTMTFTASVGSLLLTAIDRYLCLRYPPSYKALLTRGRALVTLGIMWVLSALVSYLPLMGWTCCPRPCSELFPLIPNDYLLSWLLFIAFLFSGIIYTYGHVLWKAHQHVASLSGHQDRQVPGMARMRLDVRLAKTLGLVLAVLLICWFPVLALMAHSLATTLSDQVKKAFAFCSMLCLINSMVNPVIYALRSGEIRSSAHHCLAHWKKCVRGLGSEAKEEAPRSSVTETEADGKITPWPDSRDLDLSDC
5-hydroxytryptamine receptor 1D, sequence (P28221 whole entry): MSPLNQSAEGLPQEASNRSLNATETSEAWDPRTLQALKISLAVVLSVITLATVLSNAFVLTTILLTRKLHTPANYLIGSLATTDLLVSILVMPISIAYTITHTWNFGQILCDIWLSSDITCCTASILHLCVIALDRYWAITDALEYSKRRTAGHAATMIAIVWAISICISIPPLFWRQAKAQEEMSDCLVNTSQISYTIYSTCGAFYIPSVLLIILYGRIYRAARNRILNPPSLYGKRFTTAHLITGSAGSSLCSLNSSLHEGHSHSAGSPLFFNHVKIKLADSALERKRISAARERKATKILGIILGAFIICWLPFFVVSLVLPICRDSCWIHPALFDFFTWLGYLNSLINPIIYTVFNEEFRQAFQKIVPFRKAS
Cytochrome P450 2C19, sequence (P33261 whole entry): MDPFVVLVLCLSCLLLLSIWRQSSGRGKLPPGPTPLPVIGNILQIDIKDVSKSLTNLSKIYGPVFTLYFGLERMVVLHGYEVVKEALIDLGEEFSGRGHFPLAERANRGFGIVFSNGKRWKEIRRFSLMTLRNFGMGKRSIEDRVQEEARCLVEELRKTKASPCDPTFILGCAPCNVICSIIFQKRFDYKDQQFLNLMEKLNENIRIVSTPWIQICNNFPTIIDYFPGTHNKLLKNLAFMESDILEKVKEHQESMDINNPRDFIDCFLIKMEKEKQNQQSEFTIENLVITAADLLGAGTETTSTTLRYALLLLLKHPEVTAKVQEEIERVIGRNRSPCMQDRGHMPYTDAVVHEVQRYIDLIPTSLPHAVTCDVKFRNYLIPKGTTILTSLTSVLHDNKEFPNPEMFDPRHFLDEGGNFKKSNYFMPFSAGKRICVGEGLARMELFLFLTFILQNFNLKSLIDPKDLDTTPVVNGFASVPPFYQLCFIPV
Sigma non-opioid intracellular receptor 1, sequence (Q99720 whole entry): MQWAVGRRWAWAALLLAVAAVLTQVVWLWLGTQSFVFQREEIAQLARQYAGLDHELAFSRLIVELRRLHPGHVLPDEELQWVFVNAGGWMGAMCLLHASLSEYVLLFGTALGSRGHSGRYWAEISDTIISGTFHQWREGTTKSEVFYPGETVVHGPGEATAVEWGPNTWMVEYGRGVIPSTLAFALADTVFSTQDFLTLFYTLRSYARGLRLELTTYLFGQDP
Translocator protein, sequence (P30536 whole entry): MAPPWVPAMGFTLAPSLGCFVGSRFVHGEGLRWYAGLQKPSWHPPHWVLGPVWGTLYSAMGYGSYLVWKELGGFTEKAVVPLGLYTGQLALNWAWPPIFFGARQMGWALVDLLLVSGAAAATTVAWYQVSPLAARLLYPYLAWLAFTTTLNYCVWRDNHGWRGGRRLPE
Voltage-gated inwardly rectifying potassium channel KCNH2, sequence (Q12809 whole entry): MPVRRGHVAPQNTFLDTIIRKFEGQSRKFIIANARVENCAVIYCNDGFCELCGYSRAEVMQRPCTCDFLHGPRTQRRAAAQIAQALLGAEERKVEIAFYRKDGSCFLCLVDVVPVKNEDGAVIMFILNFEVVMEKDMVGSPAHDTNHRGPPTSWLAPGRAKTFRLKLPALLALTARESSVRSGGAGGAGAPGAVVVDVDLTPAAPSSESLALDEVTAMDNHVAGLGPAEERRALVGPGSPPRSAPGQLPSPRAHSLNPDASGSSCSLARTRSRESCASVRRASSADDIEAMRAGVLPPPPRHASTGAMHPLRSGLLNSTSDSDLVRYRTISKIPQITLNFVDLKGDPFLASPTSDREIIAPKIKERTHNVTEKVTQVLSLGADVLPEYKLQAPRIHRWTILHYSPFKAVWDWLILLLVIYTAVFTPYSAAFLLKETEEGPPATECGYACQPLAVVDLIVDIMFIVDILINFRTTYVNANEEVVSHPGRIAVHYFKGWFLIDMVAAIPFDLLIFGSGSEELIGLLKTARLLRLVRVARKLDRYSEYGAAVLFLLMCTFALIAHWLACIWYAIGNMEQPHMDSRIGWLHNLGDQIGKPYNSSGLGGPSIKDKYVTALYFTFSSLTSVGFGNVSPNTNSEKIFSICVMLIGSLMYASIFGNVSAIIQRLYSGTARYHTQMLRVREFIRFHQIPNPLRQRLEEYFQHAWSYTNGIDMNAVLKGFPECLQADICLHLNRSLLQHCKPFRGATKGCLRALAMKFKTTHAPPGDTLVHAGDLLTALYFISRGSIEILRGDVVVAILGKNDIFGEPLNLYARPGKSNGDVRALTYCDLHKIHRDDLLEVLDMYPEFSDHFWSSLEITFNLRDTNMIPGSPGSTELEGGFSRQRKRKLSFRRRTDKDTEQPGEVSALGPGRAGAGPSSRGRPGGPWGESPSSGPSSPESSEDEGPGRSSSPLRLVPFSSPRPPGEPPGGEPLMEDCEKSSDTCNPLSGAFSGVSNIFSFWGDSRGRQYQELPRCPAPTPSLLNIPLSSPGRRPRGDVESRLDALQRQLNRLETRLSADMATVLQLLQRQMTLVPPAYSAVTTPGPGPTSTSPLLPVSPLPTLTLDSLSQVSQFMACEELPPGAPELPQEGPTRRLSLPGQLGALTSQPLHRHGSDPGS
D(1B) dopamine receptor, sequence (P21918 whole entry): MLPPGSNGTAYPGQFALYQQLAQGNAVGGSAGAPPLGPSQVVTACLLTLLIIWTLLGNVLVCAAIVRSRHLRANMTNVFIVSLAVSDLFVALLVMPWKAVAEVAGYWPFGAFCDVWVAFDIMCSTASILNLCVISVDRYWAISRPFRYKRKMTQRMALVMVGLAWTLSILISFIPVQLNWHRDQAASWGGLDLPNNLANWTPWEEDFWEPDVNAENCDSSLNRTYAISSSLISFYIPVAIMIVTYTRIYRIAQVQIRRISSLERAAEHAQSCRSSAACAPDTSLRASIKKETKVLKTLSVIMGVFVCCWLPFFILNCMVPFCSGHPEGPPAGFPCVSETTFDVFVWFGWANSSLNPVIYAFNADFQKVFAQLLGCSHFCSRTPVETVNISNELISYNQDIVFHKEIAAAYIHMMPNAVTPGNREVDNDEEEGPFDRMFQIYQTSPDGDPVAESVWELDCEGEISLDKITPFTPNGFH
Cytochrome P450 2D6, sequence (P10635 whole entry): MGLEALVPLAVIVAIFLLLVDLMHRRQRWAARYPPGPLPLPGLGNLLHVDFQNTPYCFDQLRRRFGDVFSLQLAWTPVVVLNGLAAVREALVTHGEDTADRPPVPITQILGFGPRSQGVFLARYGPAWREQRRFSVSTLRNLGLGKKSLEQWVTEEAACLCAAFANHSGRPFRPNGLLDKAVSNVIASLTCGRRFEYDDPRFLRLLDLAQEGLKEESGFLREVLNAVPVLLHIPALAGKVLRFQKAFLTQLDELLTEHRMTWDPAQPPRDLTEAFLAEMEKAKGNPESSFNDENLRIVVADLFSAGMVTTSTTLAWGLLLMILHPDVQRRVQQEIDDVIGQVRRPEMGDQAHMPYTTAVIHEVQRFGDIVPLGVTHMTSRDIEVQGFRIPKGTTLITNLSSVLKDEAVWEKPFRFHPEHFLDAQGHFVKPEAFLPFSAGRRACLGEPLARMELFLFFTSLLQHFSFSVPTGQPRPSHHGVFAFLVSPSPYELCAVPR

## NC(=O)c1cc(-c2ccc(C3CCNCC3)cc2)cc(-n2cc(-c3ccc(C(F)(F)F)cc3)nn2)c1
P2Y purinoceptor 14 [1]
  IC50: > 100 µM

## O=C(O)c1cc(-c2ccc(C34CCN(CC3)CC4)cc2)cc(-n2cc(-c3ccc(C(F)(F)F)cc3)nn2)c1
[2]; aqueous, read-out: solubility
  solubility: 0.1 to 1.1 µg/mL (≈ 0.193 to 2.12 µM)
[3]
  fold change (FC): -0.09
[4]
  Cmax: 900 ng/mL
[5]
  Stability: 106%
[6]; aqueous, read-out: solubility
  solubility: 2.8 to 14.5 µg/mL (≈ 5.4 to 27.9 µM)
Cytochrome P450 2C19
  IC50: > 30 µM
[7]
  Papp: 0.09 ×10⁻⁶ cm/s
[8]
  Stability: 89.4%
[9]
  Stability: 86.8%
[10]
  Drug uptake: 200 to 400 ng/kg
[11]
  bioavailability: 100%
Cytochrome P450 2D6
  IC50: > 30 µM
P2Y purinoceptor 14 [1]
  IC50: 0.105 µM
[12]
  Tmax: 3 to 4 h
[13]
  t1/2: 3.2 h
[14]
  Stability: 79.5%
[15]
  concentration at 2 h: 206 nM
Cytochrome P450 2C9
  IC50: > 30 µM
[16]
  concentration at 4 h: 163 nM
P2Y purinoceptor 14 [17]
  IC50: 0.845 µM
[18]
  half-life: 0.72 h
[19]
  IC50: 16.8 µM
[20]
  t1/2: 1.8 h
[21]
  half-life: 4.6 h
HepG2
  IC50: > 20 µM
[22]
  t1/2: 5.18 h
[23]
  Stability: 102%

## O=C(O)c1cc(-c2ccc(C34CCN(CC3)CC4)cc2)c2ccc(-c3ccc(C(F)(F)F)cc3)cc2c1
[2]; aqueous, read-out: solubility
  solubility: 0.44 to 0.55 µg/mL (≈ 0.877 to 1.1 µM)
[3]
  fold change (FC): 1.24
[4]
  Cmax: 900 ng/mL
[6]; aqueous, read-out: solubility
  solubility: 1.5 to 14.3 µg/mL (≈ 2.99 to 28.5 µM)
[9]
  Stability: 100%
[10]
  Drug uptake: 200 to 400 ng/kg
[11]
  bioavailability: 100%
P2Y purinoceptor 14 [24]
  IC50: 0.0845 µM
[12]
  Tmax: 3 to 4 h
[25]
  solubility: 1000 µg/mL (≈ 1990 µM)
Mus musculus
  Activity: Active
P2Y purinoceptor 14 [26]
  IC50: 0.057 µM
[13]
  t1/2: > 4 h
[14]
  Stability: 100%
[15]
  concentration at 2 h: 165 nM
P2Y purinoceptor 14 [27]
  IC50: 0.0381 µM
[16]
  concentration at 4 h: 292 nM
P2Y purinoceptor 14 [17]
  IC50: 0.0214 µM
[18]
  half-life: 3.46 h
[20]
  t1/2: 1.33 h
[21]
  half-life: 5.1 h
HepG2
  IC50: > 20 µM
[22]
  t1/2: 1.12 h

## NC(=O)c1ccc(-c2cc(C(=O)O)cc(-c3cn(-c4ccc(C(F)(F)F)cc4)nn3)c2)cc1
[28]
  Ki: 0.5 µM
[29]
  Ki: 2.91 µM
[30]
  Ki: 2.48 µM

## NCCCNC(=O)c1ccc(-c2cc(C(=O)O)cc(-n3cc(-c4ccc(C(F)(F)F)cc4)nn3)c2)s1
[31]
  Fu: 0.83%
[32]
  Ki: 4.34 µM
Mus musculus
  Activity: Active

## O=C(O)c1cc(-c2ccc(N3CCNCC3)cc2)cc(-n2cc(-c3ccc(C(F)(F)F)cc3)nn2)c1
Homo sapiens
  Ratio IC50: 2.1
[29]
  Ki: 6.7 µM

## CC(=O)N1CCC(c2ccc(-c3cc(C(=O)O)cc4cc(-c5ccc(C(F)(F)F)cc5)ccc34)cc2)CC1
[2]; buffer
  solubility: 2.32 µg/mL (≈ 4.48 µM)
[6]; buffer
  solubility: 0.09 µg/mL (≈ 0.174 µM)
Mus musculus
  Activity: Active
D(1B) dopamine receptor
  Ki: 4.38 µM
Translocator protein
  Ki: 0.51 µM

## O=C(O)c1cc(-c2ccc(C3CCNCC3)cc2)cc(-c2cn(-c3ccc(C(F)(F)F)cc3)nn2)c1
[31]
  Fu: 1.33%
Cannabinoid receptor 2 [33]
  EC50: > 10 µM
Mus musculus
  Activity: Active
Cannabinoid receptor 1 [34]
  EC50: > 10 µM
[30]
  Ki: 3.79 µM
[35]
  Fu: 1.25%
Cannabinoid receptor 2 [36]
  EC50: > 10 µM
Cannabinoid receptor 1 [37]
  EC50: > 10 µM
